Results of several laboratories.
Each line is one published result; the experiments were not run side by side.
Target: Serine/threonine-protein kinase MRCK alpha (CDC42BPA, Homo sapiens, UniProt Q5VT25)

SMILES	assay	conditions	remaining binding [%]
F[C@@H]1CCN(c2nccc(-c3cnn4ncccc34)n2)C1	binding	1 µM	100
O=C(NCCCN1CCOCC1)c1ccc(Nc2nccc(-c3cc4ccccc4s3)n2)cc1	binding, competition with immobilised ligand	1 µM	72
O=C(Nc1c[nH]nc1C(=O)NC1CCNCC1)c1cc(F)cc(F)c1	binding, competition with immobilised ligand	1 µM	95
O=C(c1ccc(Nc2nccc(-c3cc4ccccc4s3)n2)cc1)N1CCC(N2CCCC2)CC1	binding, competition with immobilised ligand	1 µM	65
c1cncc(-c2cccc(Nc3nccc(NC4CCCCC4)n3)c2)c1	binding, competition with immobilised ligand	10 µM	100
CN(C)c1ncc(F)c(-c2cnn3ncccc23)n1	binding	1 µM	100
CN(C)CC#Cc1ccc(OCCCc2sc(N3CCc4cccc(C(=O)Nc5nc6ccccc6s5)c4C3)nc2C(=O)O)c(F)c1	cell-free assay, competition with immobilised ligand	1 µM	97
COc1cnc(Nc2cccc(S(N)(=O)=O)c2)nc1N1CCN(c2ccccc2)C(=O)C1	binding, competition with immobilised ligand	1 µM	100
CN(CCCC(F)(F)F)c1nccc(-c2cnn3ncccc23)n1	binding	1 µM	100
FC(F)(F)Oc1cccc(-c2cnc3ccc(-c4ccncc4)nn23)c1	cell-free assay, competition with immobilised ligand	5 µM	69
NS(=O)(=O)c1cc(NC(=O)Cc2ccccc2)ccc1Oc1cccc(Cl)c1	cell-free assay, competition with immobilised ligand	1 µM	91
CN(C)c1nccc(-c2cnn3ncccc23)n1	binding	1 µM	100
COc1cc(-c2cn(C3CCc4c(F)cccc4N(CC(F)(F)F)C3=O)nn2)ccc1-n1cnc(C)c1 (stereo not shown)	cell-free assay, competition with immobilised ligand	1 µM	100
COc1ncc2cc3ccccc3nc2c1C#N	cell-free assay, competition with immobilised ligand	5 µM	100
C[C@@]1(Cc2ccc(C#N)cc2)C(=O)N(c2cc(Cl)cc(Cl)c2)c2ncc(C(=O)NC3(c4nc(C5CCC5)no4)CC3)n21	cell-free assay, competition with immobilised ligand	1 µM	100
N[C@@H]1CCN(c2nccc(-c3cnn4ncccc34)n2)C1	binding	1 µM	100
Cc1cc(NC(=O)c2cccc(S(F)(F)(F)(F)F)c2)cc(-n2ccn3nc(-c4cccnc4)cc23)c1	cell-free assay, competition with immobilised ligand	1 µM	88.5
Cc1cnc(Nc2ccc(C(=O)N3CCC(N4CCCC4)CC3)cc2)nc1-c1cc2ccccc2s1	binding, competition with immobilised ligand	1 µM	10
CN1CCN(c2cnc3c(C4CCN(C(=O)c5ccc(OC(F)(F)F)cc5N)CC4)ncnc3c2)CC1	cell-free assay, competition with immobilised ligand	1 µM	100
C=CC(=O)N1CCC(C(=O)NCC(=O)N2CCN(c3nc(-c4cnc(N)nc4C(F)F)nc(N4CCOCC4)n3)CC2)CC1	binding, competition with immobilised ligand	1 µM	100
Cc1noc([C@H]2C[C@@H](c3ccc(C(F)(F)F)cc3)CN(C(=O)N3CCS(=O)(=O)C3)C2)n1	cell-free assay, competition with immobilised ligand	1 µM	100
C[C@H]1CCN(c2nccc(-c3cnn4ncccc34)n2)C1	binding	1 µM	98
